The results in this text go back to ChEMBL document CHEMBL1148530, “Discovery of new antitubercular oxazolyl thiosemicarbazones” (J Med Chem, 2006).

Converted amounts (≈) assume the structure as drawn. The source made the active and inactive calls. The rule behind the calls is not given here. Some results are limits rather than exact numbers.

The test system of experiment [1] is Mycobacterium tuberculosis. As to the kind of experiment: Antimycobacterial activity against Mycobacterium tuberculosis H37Rv. Format: functional. In outline:
(§1)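 MIC determined by agar dilution, following the NCCLS-recommended approach, in duplicate. Strains were M. tuberculosis H37Rv and a multidrug-resistant M. tuberculosis. Concentrations were tested up to 25 µg/mL.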

Experiment [2] relates to Vero. As to the kind of experiment: Cytotoxicity against Vero cell line. Format: functional, cell-based. The settings on record: Chlorocebus sabaeus.
Experiment [3] relates to Mycobacterium tuberculosis. The experiment can be described thus: Activity against Mycobacterium tuberculosis H37Rv infected in CD1 mouse assessed as decrease in bacterial load relative to control in spleen at 50 mg/kg, ip. Format: functional. The conditions noted are these: route intraperitoneal. In outline:
(§2)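 Female CD-1 mice, 6 weeks old, infected intravenously via the caudal vein with about 10⁷ viable M. tuberculosis ATCC 35801. Intraperitoneal treatment for 10 days after inoculation.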

Experiment [4] relates to Mycobacterium tuberculosis. The experiment can be described thus: Activity against Mycobacterium tuberculosis H37Rv infected in CD1 mouse assessed as decrease in bacterial load relative to control in lung at 50 mg/kg, ip. Format: functional. The conditions noted are these: route intraperitoneal. In outline:
as §2

Experiment [5] deals with Mycobacterium tuberculosis. The experiment can be described thus: Activity against Mycobacterium tuberculosis H37Rv infected in CD1 mouse assessed as decrease in bacterial load relative to control in spleen at 25 mg/kg, ip. Format: functional. The conditions noted are these: route intraperitoneal. The method, boiled down: as §2
In experiment [6] the test system is Mycobacterium tuberculosis. As to the kind of experiment: Activity against Mycobacterium tuberculosis H37Rv infected in CD1 mouse assessed as decrease in bacterial load relative to control in lung at 25 mg/kg, ip. Format: functional. The settings on record: route intraperitoneal. In outline:
as §2

Experiment [7] deals with Mycobacterium tuberculosis. The experiment can be described thus: Antimycobacterial activity against Mycobacterium tuberculosis H37Rv at 25 ug/ml. Format: functional, organism-based. The method, boiled down: as §1
For experiment [8], the system named is Vero. As to the kind of experiment: Selectivity index, IC50 for Vero cell line/ MIC for Mycobacterium tuberculosis H37Rv. Format: functional. The method, boiled down:
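Vero cells were exposed to compound at 62.5 µg/mL for 72 h. Viability was read by MTT conversion to formazan. Selectivity index is the Vero IC50 divided by the agar-dilution MIC against the listed strain.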

In experiment [1], `O=[N+]([O-])c1ccccc1/C=N/N=C(\S)Nc1ncc(C2CCC2)o1` yielded an MIC of 0.78 µg/mL (≈ 2.26 µM). The same measure, in the same setting: next, `S=C(NN=C(Cc1ccccc1)Cc1ccccc1)Nc1ncc(C2CCC2)o1`: 6.25 µg/mL (≈ 15.4 µM). In the experiment on Vero [2], `O=[N+]([O-])c1ccc(/C=N/N=C(\S)Nc2ncc(C3CCC3)o2)cc1` had an IC50 of under 62.5 µg/mL. The molecule further returned a minimal inhibitory concentration (MIC) in experiment [1] of 0.39 µg/mL (≈ 1.13 µM).

As for `COc1c(N2CCNC(C)C2)c(F)cc2c(=O)c(C(=O)O)cn(C3CC3)c12` (stereo not drawn) [GATIFLOXACIN], the IC50 with Vero [2] is over 62.5 µg/mL. For the same molecule, the Log10 cfu in experiment [3] came to 6.24; in experiment [4], 6.02. In experiment [1], this molecule registered an MIC of 0.2 µg/mL (≈ 0.533 µM). Regarding `Oc1[nH]c2ccc(F)cc2c1/N=N/C(S)=N/c1ncc(C2CCC2)o1`, in experiment [1], the MIC came out at 12.5 µg/mL (≈ 34.8 µM). In experiment [1], `S=C(N/N=C/c1ccc(Cl)cc1)Nc1ncc(C2CCC2)o1` had an MIC of 1.56 µg/mL (≈ 4.66 µM). Take `Oc1ccccc1/C=N/N=C(\S)Nc1ncc(C2CCC2)o1`: the MIC in experiment [1] is 6.25 µg/mL (≈ 19.8 µM). Still for that read-out and setting: as for `Oc1[nH]c2ccccc2c1/N=N/C(S)=N/c1ncc(C2CCC2)o1`, the figure is 25 µg/mL (≈ 73.2 µM). In the experiment on Vero [2], `Cc1ccc(/C=N/N=C(\S)Nc2ncc(C3CCC3)o2)cc1` showed an IC50 of under 62.5 µg/mL. Also, the MIC in experiment [1] is 3.12 µg/mL (≈ 9.92 µM). Regarding `COc1cc(/C=N/N=C(\S)Nc2ncc(C3CCC3)o2)ccc1O`, in experiment [1], the MIC is 12.5 µg/mL (≈ 36.1 µM).

On to `CC[C@@H](CO)NCCN[C@@H](CC)CO` [ETHAMBUTOL], for which the IC50 with Vero [2] is over 62.5 µg/mL. In experiment [1], this molecule came in with a minimal inhibitory concentration (MIC) of 1.56 µg/mL (≈ 7.64 µM). Turning to `C/C(=N\N=C(/S)Nc1ncc(C2CCC2)o1)c1ccccc1`, the MIC in experiment [1] was 3.12 µg/mL (≈ 9.92 µM). In the case of `NNC(=O)c1ccncc1` [ISONIAZID], the Log10 cfu amounted to 4.11 in experiment [5] and 5.12 in experiment [6]. The molecule further returned an IC50 with Vero [2] of over 62.5 µg/mL. Besides, the lowest concentration to inhibit growth in experiment [1] (MIC) was 0.05 µg/mL (≈ 0.365 µM).

`N/N=C(\S)Nc1ncc(C2CCC2)o1`: the outcome in experiment [7] was inactive. Consider `C/C(=N\N=C(/S)Nc1ncc(C2CCC2)o1)c1ccccc1O`, for which the MIC in experiment [1] stood at 3.12 µg/mL (≈ 9.44 µM). Same read-out and setting: next, `COc1ccc(/C=N/N=C(\S)Nc2ncc(C3CCC3)o2)cc1`: 6.25 µg/mL (≈ 18.9 µM). For `CO[C@H]1/C=C/O[C@@]2(C)Oc3c(C)c(O)c4c(O)c(c(/C=N/N5CCN(C)CC5)c(O)c4c3C2=O)NC(=O)/C(C)=C\C=C\[C@H](C)[C@H](O)[C@@H](C)[C@@H](O)[C@@H](C)[C@H](OC(C)=O)[C@@H]1C` [RIFAMPIN], the IC50 in the experiment with Vero [2] is over 62.5 µg/mL. For the same molecule, the MIC in experiment [1] was 0.1 µg/mL (≈ 0.122 µM). `S=C(NN=C(c1ccccc1)c1ccccc1)Nc1ncc(C2CCC2)o1` displayed an IC50 in the experiment on Vero [2] of over 62.5 µg/mL. This molecule also showed an MIC in experiment [1] of 0.1 µg/mL (≈ 0.266 µM). Besides, the Selectivity index in the experiment on Vero [8] is over 1250. Molecule `CN(C)c1ccc(/C=N/N=C(\S)Nc2ncc(C3CCC3)o2)cc1` returned an MIC in experiment [1] of 3.12 µg/mL (≈ 9.08 µM).

On to `C/C(=N\N=C(/S)Nc1ncc(C2CCC2)o1)c1ccc(C)cc1`, for which 0.78 µg/mL (≈ 2.37 µM) was the least that counted as inhibitory in experiment [1] (MIC).

In the experiment with Vero [2], `C/C(=N\N=C(/S)Nc1ncc(C2CCC2)o1)c1ccc(N)cc1` returned an IC50 of 62.5 µg/mL (≈ 190 µM). Inhibition of growth in experiment [1] (MIC) required 0.78 µg/mL (≈ 2.37 µM). `C/C(=N\N=C(/S)Nc1ncc(C2CCC2)o1)c1ccc([N+](=O)[O-])cc1`: in the experiment on Vero [2], the IC50 stood at 62.5 µg/mL (≈ 174 µM). Besides, inhibition of growth in experiment [1] (MIC) required 0.2 µg/mL (≈ 0.556 µM). Turning to `C/C(=N\N=C(/S)Nc1ncc(C2CCC2)o1)c1ccc(O)cc1`, in experiment [1], the MIC turned out to be 3.12 µg/mL (≈ 9.44 µM).

On to `S=C(N/N=C(\c1ccccc1)c1ccc(Br)cc1)Nc1ncc(C2CCC2)o1`, for which the IC50 in the experiment with Vero [2] was over 62.5 µg/mL. Also, the results for the Log10 cfu in experiment [3] and in experiment [4] were 5.12 and 5.78, respectively. Also, inhibition of growth in experiment [1] (MIC) required 0.05 µg/mL (≈ 0.11 µM). In turn, `O=[N+]([O-])c1cccc(/C=N/N=C(\S)Nc2ncc(C3CCC3)o2)c1` returned a 50% inhibitory concentration (IC50) in the experiment on Vero [2] of under 62.5 µg/mL. This molecule also registered a minimum inhibitory concentration (MIC) in experiment [1] of 0.78 µg/mL (≈ 2.26 µM).

For orientation: MIC means the lowest concentration found to suppress growth. As a reminder, the IC50 is the midpoint of a concentration-inhibition curve.
